Measurements from ChEMBL document CHEMBL5370602, “Structure-Based Design of a Lead Compound Derived from Natural Schweinfurthins with Antitumor Properties That Target Oxysterol-Binding Protein” (J Med Chem, 2023).

Assays:
U-87 MG [1] = assay: Induction of autophagy in human U-87 MG cells assessed as decrease in LC3I expression at 0.05 to 1 uM incubated for 48 hrs by Western blot analysis; assay type: functional, cell-based; settings: U-87MG ATCC
Summary of the method: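 U-87 MG cells cultured two days, then exposed 48 h to increasing doses. Lysed in RIPA with protease inhibitors; 5 µg protein run on 4-20% SDS gels and transferred to PVDF. Probed for phospho/total AKT, S6, S6K, P62 and LC3, detected by ECL. Band intensities normalized to β-actin.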

U-87 MG [2] = assay: Antiproliferative activity against human U-87 MG cells assessed as inhibition of cell proliferation incubated for 72 hrs by CellTiter-Glo luminescent assay; assay type: functional, cell-based, U-87MG ATCC
Summary of the method: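 A549 in RPMI 1640 and U-87MG in DMEM, each with 10% FCS and 1% glutamine, at 37 °C and 5% CO₂. Cells seeded at 3000/well, dosed the next day, treated 72 h. Viability read by CellTiter-Glo luminescence with DMSO-treated cells set to 100%. IC50 taken from survival curves over three independent experiments.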

[3] = molecular target: T1, Oxysterol-binding protein 1 (Homo sapiens, UniProt P22059); assay: Inhibition of human C-terminal 6-His tagged OSBP ORD domain (401 to 807 residues) expressed in baculovirus-infected Sf9 cells assessed as reduction in DHE transfer from liposome (Le mimicking ER) to liposome (Lg mimicking golgi) with compound by FRET assay
T1 sequence (P22059 whole entry): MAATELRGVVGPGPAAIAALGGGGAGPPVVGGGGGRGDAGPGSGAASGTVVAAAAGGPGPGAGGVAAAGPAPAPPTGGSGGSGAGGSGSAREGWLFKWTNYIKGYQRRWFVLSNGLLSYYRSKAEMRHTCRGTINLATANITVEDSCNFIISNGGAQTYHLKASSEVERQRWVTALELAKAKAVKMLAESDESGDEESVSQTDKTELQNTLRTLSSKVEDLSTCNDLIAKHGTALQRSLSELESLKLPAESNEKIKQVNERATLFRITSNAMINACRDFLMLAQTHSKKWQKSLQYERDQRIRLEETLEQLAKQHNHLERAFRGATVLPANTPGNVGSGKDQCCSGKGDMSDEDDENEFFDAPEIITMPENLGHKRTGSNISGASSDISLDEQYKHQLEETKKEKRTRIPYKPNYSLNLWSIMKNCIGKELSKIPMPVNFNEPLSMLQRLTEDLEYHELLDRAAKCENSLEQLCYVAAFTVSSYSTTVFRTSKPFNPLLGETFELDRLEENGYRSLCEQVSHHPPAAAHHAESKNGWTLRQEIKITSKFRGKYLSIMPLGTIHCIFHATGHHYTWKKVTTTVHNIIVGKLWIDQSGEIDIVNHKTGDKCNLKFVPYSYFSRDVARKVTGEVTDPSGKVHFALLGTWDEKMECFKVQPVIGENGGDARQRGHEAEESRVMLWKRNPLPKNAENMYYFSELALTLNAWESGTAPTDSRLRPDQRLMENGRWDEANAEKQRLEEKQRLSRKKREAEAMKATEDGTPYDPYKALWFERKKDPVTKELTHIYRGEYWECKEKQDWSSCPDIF
Summary of the method: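 Purified human OSBP ORD (401-807, C-terminal 6×His) from baculovirus-infected Sf9 cells, used in a DHE sterol transfer fluorescence assay. Signal corrected for compound fluorescence. Kinetics fitted linearly or by ΔF = ΔFmax(1 − e^−kt) to give apparent k, which was plotted against compound concentration. Ki from a quadratic (tight binders) or hyperbolic equation, three independent experiments.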

[4] = Metabolic stability in mouse plasma assessed as half life at 5 uM and measured upto 120 mins by UPLC-MS/MS analysis; assay type: ADME, cell-free
Summary of the method: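 Male mouse plasma at 37 °C with compound added from a 5 µM solution […]. Sampled at 0, 15, 30, 45, 60 and 120 min, quenched with acetonitrile and read by LC-MS/MS (MRM) in duplicate. Procaine positive control. Remaining % and t1/2 derived from MRM area relative to t = 0.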

[5] = Antitumor activity in high alert medicated patient derived human GBM1 cells xenografted in immunodeficient nude mouse model assessed as T/C ratio at 20 mg/kg,ip QD cotreatment with Temozolomide at 42 mg/kg,po QD and measured after 11 days; assay type: functional; settings: time 11 day
Summary of the method: (§1)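 Female athymic nude mice bearing subcutaneous GBM1-HAM PDX fragments (20 mm³); treatment began day 11 post-implant at tumour volumes 75-196 mm³, 10 per group. Compound i.p. daily in cyclodextrin vehicle (17 days alone, 27 days in combination); temozolomide 42 mg/kg p.o. daily for 5 days in PBS/glucose/Tween 80. Calliper volumes three times weekly; body weight and clinical signs monitored.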

[6] = molecular target: T2, Oxysterol-binding protein 1 (Homo sapiens) (UniProt P22059); assay: Inhibition of human OSBP in human hTERT-RPE1 cells co-transfected with GFP-P4MSidM and TagBFP-betaGalT1 assessed as half life for inhibition of PI4P transfer by OBSP by immunofluorescence analysis; assay type: cell-based
T2 sequence (whole entry): T1 sequence (P22059 whole entry)
Summary of the method: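 hTERT-RPE-1 cells electroporated with GFP-P4M^SidM (PI4P probe) and TagBFP-βGalT1, plated 18-24 h. Timelapse confocal imaging at 37 °C after compound addition, with P4M-GFP intensity at the TGN tracked over time and compared before and 50 min after addition. Mean of 4 to 6 independent experiments ± SEM.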

[7] = Antitumor activity in high alert medicated patient derived human GBM1 cells xenografted in immunodeficient nude mouse model assessed as tumor growth inhibition at 20 mg/kg,ip QD cotreatment with Temozolomide at 42 mg/kg,po QD and measured after 11 days; assay type: functional; settings: GBM1, 264 h; summary of the method: as §1
[8] = Antitumor activity in high alert medicated patient derived human GBM1 cells xenografted in immunodeficient nude mouse model assessed as change in tumor volume at 20 mg/kg,ip QD cotreatment with Temozolomide at 42 mg/kg,po QD and measured after 11 days relative to control; assay type: functional; settings: time 11 day; summary of the method: as §1

CC1(C)CCc2c(O)cc(/C=C/c3cc(O)c4c(c3)C[C@@H]3C(C)(C)[C@H](OC=O)CC[C@@]3(C)O4)cc2O1
Activity (U-87 MG [1]): Dose-Dependent Effect | IC50 (U-87 MG [2]): 12.4 nM | Ki [3]: 1070 nM | half-life at 5 µM [4]: 51 min | T/C [5]: 49.91% | T1/2 [6]: 25 min | TGDI at 20 mg/kg [7]: 1.75 | Activity [8]: 396.24%
